According to ChEMBL document CHEMBL1155964, “Discovery of diarylpyridine derivatives as novel non-nucleoside HIV-1 reverse transcriptase inhibitors” (Bioorg Med Chem Lett, 2009):

Key:
MT2 = test: Cytotoxicity against human MT2 cells after 4 days by XTT assay; format: cell-based; conditions: mt2, 96 h
[1] = system: Human immunodeficiency virus 1; test: Antiviral activity against HIV1 3B infected in human MT2 cells assessed as inhibition of viral replication by p24 antigen assay; format: functional, organism-based; conditions: Human immunodeficiency virus 1, 3B
Method in brief: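 HIV-1 IIIB replication in MT-2 cells, read as p24 production by ELISA. […] Tested in triplicate; means ± SD.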

[2] = Selectivity index, ratio of CC50 for human MT2 cells to EC50 for HIV1 3B; format: toxicity, cell-based; conditions: read-out: Ratio CC50/EC50
Method in brief: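 HIV-1 IIIB replication in MT-2 cells, measured by p24 ELISA to give the EC50. Cytotoxicity in uninfected MT-2 cells measured by XTT to give the CC50. Each run in triplicate and reported as means ± SD. SI = CC50/EC50.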

[3] = system: Human immunodeficiency virus 1; test: Antiviral activity against HIV1 NL4-3 infected in human TZM-bl cells assessed as inhibition of viral replication; format: functional, organism-based; conditions: Human immunodeficiency virus 1, NL4-3, TZM-bl
Method in brief: (§1)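 Tested in triplicate and reported as means ± SD. The RTMDR1 strain carries the RT mutations 74V, 41L, 106A and 215Y.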

[4] = system: Human immunodeficiency virus 1; test: Antiviral activity against HIV1 RTMDR1 infected in human TZM-bl cells assessed as inhibition of viral replication; format: functional, organism-based; conditions: Human immunodeficiency virus 1, RTMDR1, TZM-bl; method in brief: as §1
[5] = Cytotoxicity against human TZM-bl cells; format: cell-based
[6] = Selectivity index, ratio of CC50 for human TZM-bl cells to EC50 for HIV1 NL4-3; format: toxicity, cell-based; conditions: read-out: Ratio CC50/EC50
[7] = Selectivity index, ratio of CC50 for human TZM-bl cells to EC50 for HIV1 RTMDR1; format: toxicity, cell-based; conditions: read-out: Ratio CC50/EC50
[8] = system: Human immunodeficiency virus 1; test: Antiviral activity against HIV1 3B infected in human MT4 cells assessed as inhibition of viral replication; format: functional, organism-based; conditions: Human immunodeficiency virus 1, 3B
[9] = Selectivity index, ratio of CC50 for human MT4 cells to EC50 for HIV1 3B

| Compound | CC50 (MT2) [nM] | EC50 [1] [nM] | selectivity ratio [2] | EC50 [3] [nM] | EC50 [4] [nM] | CC50 [5] [nM] | selectivity ratio [6] | selectivity ratio [7] | EC50 [8] [nM] | selectivity ratio [9] |
| --- | --- | --- | --- | --- | --- | --- | --- | --- | --- | --- |
| Cc1cccc(C)c1Oc1ccc([N+](=O)[O-])c(Nc2ccc(C#N)cc2)n1 | 110000 | 1030 | 107 | 234 | 128 | > 55600 | > 238 | > 433 | – | – |
| C#Cc1cc(C)c(Oc2ccc([N+](=O)[O-])c(Nc3ccc(C#N)cc3)n2)c(C)c1 | 174000 | 677 | 256 | 111 | 215 | > 52100 | > 469 | > 242 | – | – |
| Cc1cccc(C)c1Oc1ccc(N)c(Nc2ccc(C#N)cc2)n1 | 29900 | 576 | 52 | 4.02 | 3.78 | 8140 | 2020 | 2150 | – | – |
| Cc1cc(C#CC(C)(C)O)cc(C)c1Oc1ccc(N)c(Nc2ccc(C#N)cc2)n1 | 3540 | 1580 | 2 | 241 | 531 | 8730 | 36 | 16 | – | – |
| Cc1cc(C)c(Oc2ccc(N)c(Nc3ccc(C#N)cc3)n2)c(C)c1 | 10600 | 58 | 182 | 1.67 | 1.2 | 18600 | 11200 | 15500 | – | – |
| Cc1cc(C)c(Oc2ccc([N+](=O)[O-])c(Nc3ccc(C#N)cc3)n2)c(C)c1 | 503000 | 118 | 4260 | 22.9 | 55.2 | > 53500 | > 2340 | > 969 | – | – |
| Cc1cc(C#CC(C)(C)O)cc(C)c1Oc1ccc([N+](=O)[O-])c(Nc2ccc(C#N)cc2)n1 | 8910 | 23300 | < 1 | 41300 | 25500 | > 45200 | > 1.09 | > 1.78 | – | – |
| C#Cc1cc(C)c(Oc2ccc(N)c(Nc3ccc(C#N)cc3)n2)c(C)c1 | 8250 | 424 | 20 | 6.7 | 9.03 | 9940 | 1480 | 1100 | – | – |
| Cc1cc(I)cc(C)c1Oc1ccc(N)c(Nc2ccc(C#N)cc2)n1 | 23500 | 79 | 297 | 7.6 | 5.13 | 16700 | 2200 | 3260 | – | – |
| Cc1cc(C#N)cc(C)c1Oc1ccc(N)c(Nc2ccc(C#N)cc2)n1 | 31800 | 1.4 | 22700 | 0.68 | 0.96 | 8980 | 13200 | 9350 | – | – |
| Cc1cc(I)cc(C)c1Oc1ccc([N+](=O)[O-])c(Nc2ccc(C#N)cc2)n1 | 148000 | 2430 | 61 | 61 | 94.3 | > 41200 | > 675 | > 436 | – | – |
| Cc1cc(C#N)cc(C)c1Oc1ccc([N+](=O)[O-])c(Nc2ccc(C#N)cc2)n1 | 50100 | 135 | 371 | 22.1 | 21.1 | > 52000 | > 2350 | > 2460 | – | – |
| Cc1cc(CO)cc(C)c1Oc1ccc(N)c(Nc2ccc(C#N)cc2)n1 | 2190 | 6 | 391 | 10.9 | 25.1 | 9340 | 857 | 372 | – | – |
| Cc1cc(CO)cc(C)c1Oc1ccc([N+](=O)[O-])c(Nc2ccc(C#N)cc2)n1 | 116000 | 192 | 603 | 477 | 877 | > 51300 | > 108 | > 58 | – | – |
| Cc1cc(C)c(Nc2ccnc(Nc3ccc(C#N)cc3)n2)c(C)c1 [DAPIVIRINE] | – | – | – | 0.62 | 0.298 | > 304 | > 490 | > 1020 | – | – |
| Cc1cc(C#N)cc(C)c1Oc1nc(Nc2ccc(C#N)cc2)nc(N)c1Br [ETRAVIRINE] | – | – | – | – | – | – | – | – | 1.58 | 63100 |
